The values that follow come from publication PMC4502975 (Angewandte Chemie (International Ed. in English), 2014).

Entries after “also recorded” stand apart in the source; their conditions may differ.

Data set [1] in a line: Buffer stability in AC assay buffer pH 4.5 by LC-MS. It is filed as physicochemical.
Data set [2] concerns the target T1, human AC (Homo sapiens, UniProt Q13510).
T1 sequence (Q13510 22-395): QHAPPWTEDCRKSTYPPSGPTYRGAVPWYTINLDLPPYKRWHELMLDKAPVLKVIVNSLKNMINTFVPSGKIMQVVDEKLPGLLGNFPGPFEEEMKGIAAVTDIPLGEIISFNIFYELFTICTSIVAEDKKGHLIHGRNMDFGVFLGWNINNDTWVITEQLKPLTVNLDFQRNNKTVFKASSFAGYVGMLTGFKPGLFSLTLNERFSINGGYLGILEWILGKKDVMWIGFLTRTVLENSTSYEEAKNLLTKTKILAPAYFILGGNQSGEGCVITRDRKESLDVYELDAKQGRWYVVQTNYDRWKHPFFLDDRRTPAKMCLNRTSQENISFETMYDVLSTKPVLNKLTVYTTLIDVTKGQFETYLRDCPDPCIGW
Briefly: Kinetic analysis of the AC reaction. It is filed as biochemical. Conditions: mean of two independent experiments. The gist of the method:
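Kinetic analysis of the fluorescence-based AC reaction run with vehicle (1% DMSO) or test compound at 20 or 50 nm, n=6 each. Vmax given in relative fluorescence units; KM derived for each condition. Values are the mean of two independent experiments.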

The target of data set [3] is T2, purified recombinant human AC (Homo sapiens, UniProt Q13510).
T2 sequence (Q13510 143-395 limits assumed): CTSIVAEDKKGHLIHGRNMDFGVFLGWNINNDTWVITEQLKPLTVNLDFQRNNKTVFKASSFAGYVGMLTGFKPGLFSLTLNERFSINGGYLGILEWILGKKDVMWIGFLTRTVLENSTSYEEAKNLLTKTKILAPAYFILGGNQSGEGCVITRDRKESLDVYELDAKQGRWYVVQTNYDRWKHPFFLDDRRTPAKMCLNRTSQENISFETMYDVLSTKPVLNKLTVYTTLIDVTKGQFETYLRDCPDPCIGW
T2 sequence (Q13510 22-142 limits assumed): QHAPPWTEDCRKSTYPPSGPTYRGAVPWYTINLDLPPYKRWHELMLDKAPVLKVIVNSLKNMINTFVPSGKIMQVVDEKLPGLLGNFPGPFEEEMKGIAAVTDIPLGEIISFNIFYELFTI
Briefly: LC-MS study of covalent adduct with AC. It is filed as binding. To be noted: 1:10 protein:compound, 1 h, 37 °C, pH 4.5.

Data set [4] in a line: Chemical stability in [D6]DMSO. It is filed as physicochemical.
Data set [5] concerns the target T1, human AC. The data set is described as follows: Acid ceramidase. It is filed as biochemical. Conditions: for IC50 [nM] ±S.E.M on human AC: means of at least three determinations.
The test system of the next data set is rat AC. Conditions: read-out: IC50 for rat AC; cited from earlier work.

Regarding `O=C(NCCCCc1ccccc1)n1c(=O)oc2ccccc21` [9 a, 2-oxo-N-(4-phenylbutyl)-1,3-benzoxazole-3-carboxamide], the half-life – broadly, the time needed for the level to fall by half in the phase considered – at 10 µM in data set [1] turned out to be 2.1 ± 0.05 h. Further, the figures for the Vmax on human AC [2] (9 a 20 nM) and on human AC [2] (9 a 50 nM) were 7808 RFU and 3889 RFU, respectively. Moreover, the “covalent binding to AC (LC-MS, tryptic peptide CTSIVAEDK)” value in data set [3] is “covalently binds to the catalytic cysteine, Cys-143”.
Consider `O=c1oc2ccccc2n1C(=S)NCCCCc1ccccc1` [9 b], for which the “chemical stability in [D6]DMSO” value in data set [4] is recorded as “limited chemical stability”. Also, the “IC50 [nM] ±S.E.M on human AC” value on human AC [5] is on record as “not stable”.
`CN(CCCCc1ccccc1)C(=O)n1c(=O)oc2ccccc21` [9 c]: at human AC [5], the “IC50 [nM] ±S.E.M on human AC” value is reported as “no inhibitory activity; also recorded: no inhibition”.
The same measure, in the same setting: to `O=C(OCCCCc1ccccc1)n1c(=O)oc2ccccc21` [9 d] belongs “no inhibitory activity; also recorded: no inhibition”; to `O=C(CCCCCc1ccccc1)n1c(=O)oc2ccccc21` [9 e], “Loss of activity; also recorded: no inhibition”.
Consider `O=C(NCCCCc1ccccc1)n1c(=O)oc2cc(Br)ccc21` [16 a], for which, in data set [1], the half-life at 10 µM is 4.9 ± 0.5 h. Besides, at human AC [5] (human AC), the “potency relative to 9 a” value is recorded as “two-fold increase in potency”.
For `CCCCCCNC(=O)n1cc(F)c(=O)[nH]c1=O` [carmofur, 5-fluoro-N-hexyl-2,4-dioxo-pyrimidine-1-carboxamide], the IC50 – broadly, the midpoint of a concentration-inhibition curve – in the data set with rat AC was 29 nM.
In the case of `O=c1[nH]c2ccc(-c3ccc(F)cc3)cc2o1` [compound 19], on human AC [5] (at 10 μM), the “inhibition of AC in vitro” value was “did not inhibit”.
